Results published in ChEMBL document CHEMBL1141579, “Synthesis, cytostatic, and antiviral activity of novel 6-[2-(dialkylamino)ethyl]-, 6-(2-alkoxyethyl)-, 6-[2-(alkylsulfanyl)ethyl]-, and 6-[2-(dialkylamino)vinyl]purine nucleosides” (Bioorg Med Chem, 2008).
Activity calls are given as the source filed them. The calls are words filed in the database; no cut-off is given here.

Tests used:
CCRF-CEM [1] = assay: Cytostatic activity against human CCRF-CEM cells ATCC CCL 119 assessed as cell viability by XTT test; format: functional, cell-based
In short: (§1)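 Cell viability quantified by the XTT spectrophotometric assay. Inhibition expressed as IC50.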

HL-60 [2] = assay: Cytostatic activity against human HL60 cells ATCC CCL 240 assessed as cell viability by XTT test; format: functional, cell-based; in short: as §1
CCRF-CEM [3] = assay: Cytostatic activity against human CCRF-CEM cells ATCC CCL 119 assessed as growth reduction after 72 hrs; format: functional, cell-based
In short: (§2)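 Cells grown in RPMI 1640 with foetal calf serum in 24-well plates. Counted in a haematological analyzer 72 h after drug addition. Inhibition expressed as IC50.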

Hepatitis C virus = assay: Antiviral activity against HCV 1b Con1 replicon in Huh7 cells; format: functional, organism-based, Hepatitis C virus subtype 1b; conditions: Huh-7
In short: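 Con-1/lucneo replicon cells seeded at 8 × 10^3 per well in medium without Geneticin. Compounds serially diluted in DMSO and added 1:200 (0.5% DMSO final). Incubated 3 days at 37 C. Cells lysed and luciferase activity read by luminometer. EC50 by non-linear regression, N = 2.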

HL-60 [4] = assay: Cell cycle arrest in human HL60 cells assessed as accumulation in G1 phase at 4.5 uM relative to control; format: functional
In short: (§3)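 HL-60 cells treated at the stated concentration, then fixed in ethanol. Stained with propidium iodide in buffer containing RNase A and analysed by flow cytometry. Result given as the ratio of the treated to the control cell fraction in each phase (G1, S, G2/M).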

HL-60 [5] = assay: Cytostatic activity against human HL60 cells ATCC CCL 240 assessed as growth reduction after 72 hrs; format: functional, cell-based; conditions: for IC50: HL-60, 72 h; in short: as §2
L1210 = assay: Cytostatic activity against mouse L1210 cells ATCC CCL219 assessed as growth reduction after 72 hrs; format: functional, cell-based; conditions: for IC50: L1210, 72 h; in short: as §2
HL-60 [6] = assay: Cell cycle arrest in human HL60 cells assessed as accumulation in S phase at 4.5 uM relative to control; format: functional; in short: as §3
HL-60 [7] = assay: Cell cycle arrest in human HL60 cells assessed as accumulation in G2/M phase at 4.5 uM relative to control; format: functional; in short: as §3
[8] = Cytotoxicity against human Huh7 cells harboring con1 replicon after 3 days by MTT assay; format: cell-based, Huh-7
In short: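 Con-1 replicon-bearing Huh-7 cells were seeded at 8 · 10^3 cells per well in medium without Geneticin. Compound was serially diluted in 100% DMSO and added 1:200, giving 0.5% DMSO final. Cells were incubated at 37 C for 3 days. Toxicity was read at the end, in duplicate (N = 2).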

HL-60 [9] = assay: Cell cycle arrest in human HL60 cells assessed as accumulation in G1 phase at 3.5 uM relative to control; format: functional; in short: as §3
HL-60 [10] = assay: Cell cycle arrest in human HL60 cells assessed as accumulation in G2/M phase at 3.5 uM relative to control; format: functional; in short: as §3
HL-60 [11] = assay: Cell cycle arrest in human HL60 cells assessed as accumulation in S phase at 14 uM relative to control; format: functional; in short: as §3
HL-60 [12] = assay: Cell cycle arrest in human HL60 cells assessed as accumulation in G2/M phase at 14 uM relative to control; format: functional; in short: as §3
HL-60 [13] = assay: Cell cycle arrest in human HL60 cells assessed as accumulation in G1 phase at 14 uM relative to control; format: functional; in short: as §3
HL-60 [14] = assay: Cell cycle arrest in human HL60 cells assessed as accumulation in S phase at 3.5 uM relative to control; format: functional; in short: as §3
[15] = Cytotoxicity against human MT4 cells after 5 days; format: cell-based
In short: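 MT-4 cells were seeded at 2 · 10^3 cells/well. Compounds were serially diluted in culture medium and cells were incubated for 5 days. Survival was measured by CellTiter Glo luminescence, in duplicate (N = 2).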

HL-60 [16] = assay: Cell cycle arrest in human HL60 cells assessed as accumulation in S phase at 18 uM relative to control; format: functional; in short: as §3
HL-60 [17] = assay: Cell cycle arrest in human HL60 cells assessed as accumulation in G2/M phase at 18 uM relative to control; format: functional; in short: as §3
HL-60 [18] = assay: Cell cycle arrest in human HL60 cells assessed as accumulation in G1 phase at 18 uM relative to control; format: functional; in short: as §3

| Compound | IC50 (CCRF-CEM [1]) [µM] | IC50 (HL-60 [2]) [µM] | IC50 (CCRF-CEM [3]) [µM] | EC50 (Hepatitis C virus) [µM] | IC50 (HL-60 [5]) [µM] | IC50 (L1210) [µM] | CC50 at 72 h [8] [µM] | Activity (CCRF-CEM [3]) | Activity (HL-60 [5]) | Activity (L1210) | other results |
| --- | --- | --- | --- | --- | --- | --- | --- | --- | --- | --- | --- |
| CN(CCc1ncnc2c1ncn2[C@@H]1O[C@H](CO)[C@@H](O)[C@H]1O)Cc1ccccc1 | 5.83 | 17.7 | 5.7 | 11 | 11.2 | 7.9 | 132 | – | – | – | Activity (HL-60 [4]): 1.08; Activity (HL-60 [6]): 0.95; Activity (HL-60 [7]): 0.94 |
| CCCCN(CCCC)CCc1ncnc2c1ncn2[C@@H]1O[C@H](CO)[C@@H](O)[C@H]1O | 4.59 | 13.8 | 6.4 | 5.6 | 5.3 | 4.4 | 37 | – | – | – | Activity (HL-60 [9]): 0.85; Activity (HL-60 [10]): 0.93; Activity (HL-60 [11]): 0.68; Activity (HL-60 [12]): 0.64; Activity (HL-60 [13]): 1.51; Activity (HL-60 [14]): 1.15 |
| OC[C@H]1O[C@@H](n2cnc3c(/C=C/N4CCCCC4)ncnc32)C[C@@H]1O | – | – | – | 53 | – | – | > 100 | inactive | inactive | inactive | – |
| OC[C@H]1O[C@@H](n2cnc3c(/C=C/N4CCCCC4)ncnc32)[C@H](O)[C@@H]1O | 0.32 | 0.44 | 2.1 | 1 | 2.3 | 1.55 | 26 | – | – | – | CC50 at 120 h [15]: 6 µM |
| COCCc1ncnc2c1ncn2[C@@H]1O[C@H](CO)[C@@H](O)[C@H]1O | – | – | – | 40 | – | – | > 100 | inactive | inactive | inactive | CC50 at 120 h [15]: 13 µM |
| CN(C)CCc1ncnc2c1ncn2[C@H]1C[C@H](O)[C@@H](CO)O1 | – | – | – | 116 | – | – | > 250 | inactive | inactive | inactive | – |
| CN(C)/C=C/c1ncnc2c1ncn2[C@@H]1O[C@H](CO)[C@@H](O)[C@H]1O | 0.8 | 0.62 | 1.25 | 4 | 3.3 | 2.2 | 5 | – | – | – | – |
| OC[C@H]1O[C@@H](n2cnc3c(/C=C/N4CCOCC4)ncnc32)[C@H](O)[C@@H]1O | 0.41 | 0.31 | 2.4 | 5 | 4.5 | 2.3 | 23 | – | – | – | – |
| OC[C@H]1O[C@@H](n2cnc3c(CCN4CCCCC4)ncnc32)[C@H](O)[C@@H]1O | – | – | – | 37 | – | – | > 250 | inactive | inactive | inactive | – |
| COC(=O)CSCCc1ncnc2c1ncn2[C@@H]1O[C@H](CO)[C@@H](O)[C@H]1O | – | – | – | 54 | – | – | > 100 | inactive | inactive | inactive | CC50 at 120 h [15]: > 100 µM |
| CSCCc1ncnc2c1ncn2[C@@H]1O[C@H](CO)[C@@H](O)[C@H]1O | – | – | – | > 100 | – | – | > 100 | inactive | inactive | inactive | – |
| CCN(/C=C/c1ncnc2c1ncn2[C@@H]1O[C@H](CO)[C@@H](O)[C@H]1O)CC | 0.67 | 0.81 | 1 | 4 | 2.3 | 2.2 | 8 | – | – | – | – |
| CCCCN(/C=C/c1ncnc2c1ncn2[C@@H]1O[C@H](CO)[C@@H](O)[C@H]1O)CCCC | 0.83 | 0.84 | 2.5 | 1 | 7.2 | 2 | 2 | – | – | – | – |
| CN(C)CCc1ncnc2c1ncn2[C@@H]1O[C@H](CO)[C@@H](O)[C@H]1O | – | – | – | 7 | – | – | 20 | inactive | inactive | inactive | – |
| OC[C@H]1O[C@@H](n2cnc3c(CC4SCCS4)ncnc32)[C@H](O)[C@@H]1O | – | – | – | > 100 | – | – | > 100 | inactive | inactive | inactive | – |
| OC[C@H]1O[C@@H](n2cnc3c(CCN4CCOCC4)ncnc32)C[C@@H]1O | – | – | – | 25 | – | – | > 100 | inactive | inactive | inactive | CC50 at 120 h [15]: 13 µM |
| OC[C@H]1O[C@@H](n2cnc3c(CCN4CCOCC4)ncnc32)[C@H](O)[C@@H]1O | – | – | – | 6 | – | – | 31 | inactive | inactive | inactive | – |
| CCN(CC)CCc1ncnc2c1ncn2[C@@H]1O[C@H](CO)[C@@H](O)[C@H]1O | 0.8 | 17.3 | 1.25 | 6.7 | 6.8 | 5.2 | 45 | – | – | – | Activity (HL-60 [4]): 0.99; Activity (HL-60 [16]): 0.78; Activity (HL-60 [17]): 0.65; Activity (HL-60 [18]): 1.38; Activity (HL-60 [6]): 1.08; Activity (HL-60 [7]): 0.8 |
| O=c1[nH]c(=O)n([C@H]2C[C@H](O)[C@@H](CO)O2)cc1F [FLOXURIDINE] | – | – | 0.017 | – | 0.012 | 0.012 | – | – | – | – | – |
| CN(/C=C/c1ncnc2c1ncn2[C@@H]1O[C@H](CO)[C@@H](O)[C@H]1O)Cc1ccccc1 | 0.78 | 0.57 | 2.3 | 0.34 | 3.6 | 2.1 | 1 | – | – | – | – |
| OC[C@H]1O[C@@H](n2cnc3c(CCSc4nc5ccccc5s4)ncnc32)[C@H](O)[C@@H]1O | – | – | – | > 100 | – | – | > 100 | inactive | inactive | inactive | – |
| OC[C@H]1O[C@@H](n2cnc3c(CCSCc4ccccc4)ncnc32)[C@H](O)[C@@H]1O | – | – | – | > 100 | – | – | > 100 | inactive | inactive | inactive | – |
| C[C@@]1(O)[C@H](O)[C@@H](CO)O[C@H]1n1cnc2c(N)ncnc21 | – | – | – | 0.23 | – | – | > 100 | – | – | – | – |
| CCCCN(/C=C/c1ncnc2c1ncn2[C@H]1C[C@H](O)[C@@H](CO)O1)CCCC | – | – | – | 85 | – | – | > 100 | inactive | inactive | inactive | – |
